# Test results as given in ChEMBL document CHEMBL1132437, “Synthesis and antimicrobial activity of 4H-4-oxoquinolizine derivatives: consequences of structural modification at the C-8 position” (1999).
# Experiments:
# [1] = tested on: Enterococcus faecium; test: In vitro antibacterial activity against gram-positive Enterococcus faecium ATCC 8043; type: functional
# In short: (§1)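 Agar dilution MIC determination following the National Committee for Clinical Laboratory Standards recommendations.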
# [2] = tested on: Escherichia coli; test: In vitro antibacterial activity against gram negative Escherichia coli KNK 437; type: functional; in short: as §1
# [3] = tested on: Pseudomonas aeruginosa; test: In vivo efficacy against Pseudomonas aeruginosa 5007 in mouse protection test after subcutaneous administration; type: functional; settings: Pseudomonas aeruginosa, sc; read-out: ED50
# In short: (§2)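 Mouse protection model: mice infected intravenously with 100-fold LD50 of the organism. Compound given by subcutaneous injection or oral gavage at 1 and 5 h after infection, over a dose range. Deaths tracked for 7 days post-inoculation. ED50 is the dose giving 50% survival of treated mice over the trial.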
# [4] = tested on: Staphylococcus aureus; test: In vivo efficacy against Staphylococcus aureus NCTC 10649M in mouse protection test after p.o. administration.; type: functional; settings: Staphylococcus aureus, po; read-out: ED50; in short: as §2
# [5] = tested on: Staphylococcus aureus; test: In vivo efficacy against Staphylococcus aureus NCTC 10649M in mouse; type: functional; settings: Staphylococcus aureus; read-out: ED50; in short: as §2
# [6] = tested on: Mus musculus; test: In vivo efficacy against Pseudomonas aeruginosa 5007 in mouse protection test after administration by oral gavage.; type: functional; in short: as §2
# [7] = tested on: Escherichia coli; test: In vivo efficacy against Escherichia coli JUHL in mouse protection test after subcutaneous administration; type: functional; settings: Escherichia coli, sc; read-out: ED50; in short: as §2
# [8] = tested on: Mus musculus; test: IIn vivo efficacy against Escherichia coli JUHL in mouse protection test after administration by oral gavage; type: functional; in short: as §2
# [9] = tested on: Pseudomonas aeruginosa; test: In vitro antibacterial activity against Gram-negative Pseudomonas aeruginosa 5007; type: functional; in short: as §1
# [10] = tested on: Pseudomonas aeruginosa; test: In vitro antibacterial activity against gram negative P. aeruginosa DPHP 5263; type: functional; in short: as §1
# [11] = tested on: Burkholderia cepacia; test: In vitro antibacterial activity against gram negative Pseudomonas cepacia 2961; type: functional; in short: as §1
# [12] = tested on: Staphylococcus aureus; test: In vitro antibacterial activity against gram-positive Staphylococcus aureus 1775; type: functional; in short: as §1
# [13] = tested on: Staphylococcus aureus; test: In vitro antibacterial activity against gram-positive Staphylococcus aureus NCTC 10649M; type: functional; in short: as §1
# [14] = tested on: Streptococcus pyogenes; test: In vitro antibacterial activity against gram positive Streptococcus pyogenes 930; type: functional; in short: as §1
# [15] = tested on: Mus musculus; test: In vivo efficacy against Streptococcus pneumoniae ATCC 6303 in mouse protection test after administration by oral gavage; type: functional; in short: as §2
# [16] = tested on: Streptococcus pneumoniae; test: In vivo efficacy against Streptococcus pneumoniae ATCC 6303 in mouse protection test after s.c. administration.; type: functional; settings: Streptococcus pneumoniae, sc; read-out: ED50; in short: as §2
# [17] = tested on: Escherichia coli; test: In vivo efficacy against Escherichia coli JUHL in mouse protection test after p.o. administration.; type: functional; settings: Escherichia coli, po; read-out: ED50; in short: as §2
# [18] = tested on: Pseudomonas aeruginosa; test: In vivo efficacy against Pseudomonas aeruginosa 5007 in mouse protection test after administration by oral gavage; type: functional; settings: Pseudomonas aeruginosa, po; read-out: ED50; in short: as §2
# [19] = tested on: Mus musculus; test: In vivo efficacy against Staphylococcus aureus NCTC 10649M in mouse protection test
# [20] = tested on: Escherichia coli; test: In vitro antibacterial activity against Escherichia coli KNK 437 a ciprofloxacin less sensitive strain; type: functional; in short: as §1
# [21] = tested on: Mus musculus; test: In vivo efficacy against Pseudomonas aeruginosa 5007 in mouse protection test […]; type: functional; in short: as §2
# [22] = tested on: Mus musculus; test: In vivo efficacy against Streptococcus pneumoniae ATCC 6303 in mouse protection test after administration by oral gavage.; type: functional; in short: as §2
# [23] = Enterococcus faecium, ATCC 8043, read-out: MIC
# [24] = Escherichia coli, read-out: MIC
# [25] = Pseudomonas aeruginosa, read-out: MIC
# [26] = Pseudomonas aeruginosa, DPHP 5263, read-out: MIC
# [27] = Burkholderia cepacia, read-out: MIC
# [28] = Staphylococcus aureus, read-out: MIC
# [29] = Staphylococcus aureus, NCTC 10649, read-out: MIC
# [30] = Streptococcus pyogenes, read-out: MIC
SMILES,"MIC [1, 23] [µg/mL]","MIC [2, 24] [µg/mL]",ED50 [3] [mg/kg],ED50 [4] [mg/kg],ED50 [5] [mg/kg],ED50 [7] [mg/kg],"MIC [9, 25] [µg/mL]","MIC [10, 26] [µg/mL]","MIC [11, 27] [µg/mL]","MIC [12, 28] [µg/mL]","MIC [13, 29] [µg/mL]","MIC [14, 30] [µg/mL]",ED50 [15] [mg/kg],ED50 [16] [mg/kg],ED50 [17] [mg/kg],MIC [1] [µg/mL],MIC [9] [µg/mL],MIC [10] [µg/mL],MIC [11] [µg/mL],MIC [12] [µg/mL],further results
Cc1c(N2C[C@H]3NCCO[C@@H]3C2)c(F)cn2c(=O)c(C(=O)O)cc(C3CC3)c12,0.2,0.78,> 32,11.5,6,> 5,1.56,25,3.1,0.78,0.05,0.2,–,–,–,–,–,–,–,–,ED50 [6]: > 50 mg/kg; ED50 [8]: > 20 mg/kg
Cc1c(N2CC[C@@H](NCCF)C2)c(F)cn2c(=O)c(C(=O)O)cc(C3CC3)c12,0.1,1.56,> 32,9.6,–,4.4,1.56,25,1.56,0.39,0.02,0.05,30.7,8,34.1,–,–,–,–,–,ED50 [18]: > 50 mg/kg; ED50 [19]: 2.1 mg/kg
Cc1c(N2CC[C@H](N)C2)c(F)cn2c(=O)c(C(=O)O)cc(C3CC3)c12 (stereo in doubt; -(S)-3i) [ABT-719],–,–,–,–,–,–,–,–,–,–,–,–,–,–,–,0.02,0.05,0.39,0.39,0.78,MIC [20]: 0.02 µg/mL; MIC [13]: 0.01 µg/mL; MIC [14]: 0.02 µg/mL
CN[C@@H]1CN(c2c(F)cn3c(=O)c(C(=O)O)cc(C4CC4)c3c2C)C[C@H]1C (stereo in doubt; 3v),–,–,16.1,6.3,1.6,2.8,–,–,–,–,–,–,–,5,9.1,0.2,0.39,12.5,1.56,1.56,MIC [2]: 0.2 µg/mL; ED50 [21]: > 50 mg/kg; ED50 [22]: 13 mg/kg; MIC [13]: 0.02 µg/mL; MIC [14]: 0.2 µg/mL
Cc1c(N2CC[C@H](NC3CC3)C2)c(F)cn2c(=O)c(C(=O)O)cc(C3CC3)c12,0.2,0.2,> 32,25,3.6,5,0.39,12.5,0.39,0.39,0.02,0.05,23.1,> 8,16.5,–,–,–,–,–,ED50 [21]: > 50 mg/kg
